# Source: PubChem
# An excerpt weighted towards active compounds, which were near 1.5% of everything screened.
# NSD2 inh: blocks human histone methyltransferase NSD2 | inhibition, % at 12.5 µM | AID 743445 | 0.54% of 310,000 active | NSD2 peptide methylation, AlphaScreen, 120 min | O96028
# DNMT1 block: blocks human DNA methyltransferase DNMT1. DNMT1 molecular beacon, Hinp1I cleavage, fluorescence. P26358. inhibition (reported as % activation of signal), % at 10 µM. 0.83% of 360,000 active
# HCV NS3 hel inh: inhibitors of Hepatitis C virus NS3 helicase; NS3 helicase DNA unwinding, Cy5 molecular beacon fluorescence; AID 1800; inhibition, % at 10.9 µM; 0.56% of 290,000 active;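 active = inhibition above the mean of all tested compounds plus 3 SD, set per campaign, cut at about 35% in these data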;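 also: 0% = DMSO wells and 100% = thioflavine S control wells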
#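 Measured by: Cy5 fluorescence, 0 and 60 min reads / Assay system: NS3 helicase fragment of HCV / Control set: low DMSO, high thioflavine S at 110 µM / Times: 1 h reaction at 25 °C, ATP-initiated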
# CASP6 VEID inh: blocks human caspase-6 cleavage activity. P55212. inhibition, % at 12.5 µM. 0.53% of 350,000 active. purified caspase-6, Z-VEID-R110 cleavage fluorescence;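 active = mean inhibition across replicates at least about 35%, with every replicate also reaching that limit, limit read from the data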;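 also: 0% = median of neutral control wells and 100% = no fluorescence left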
# Target sequence (P55212 24-179 limits assumed): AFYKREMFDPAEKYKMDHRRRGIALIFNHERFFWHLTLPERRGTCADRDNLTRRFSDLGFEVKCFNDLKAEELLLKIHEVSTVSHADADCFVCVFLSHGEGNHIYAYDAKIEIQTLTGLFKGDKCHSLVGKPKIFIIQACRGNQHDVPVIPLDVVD
# Target sequence (P55212 194-293 limits assumed): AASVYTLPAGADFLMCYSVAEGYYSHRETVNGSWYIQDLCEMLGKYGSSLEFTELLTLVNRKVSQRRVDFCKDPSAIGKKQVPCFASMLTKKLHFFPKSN
# Beacon interf DR: beacon fluorescence artifact, dose response counter-screen | shares compounds with DNMT1 block | molecular beacon fluorescence, spectral interference counter-screen | IC50, µM | 200 tested, under 10 active; call rule not given here
# DNMT1 confirm: confirmation of human DNMT1 inhibitors. shares compounds with DNMT1 block. DNMT1 molecular beacon HinP1I cleavage, fluorescence. inhibition, % at 10 µM. 8% of 2,300 active. AID 602385;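 active = average inhibition of at least 30% in the single-concentration confirmation test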
# Beacon interf: counter-screen for DNMT1 inhibitors: spectral interference. shares compounds with DNMT1 block. DNMT1 molecular beacon spectral interference counterscreen, fluorescence 485/520. activation (fluorescence interference), % at 10 µM. 1% of 2,300 active. AID 602387;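 active = activation of at least 30% at 10 µM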;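 also: DNMT1 catalytic domain with a HinP1I cleavage step and a FAM/dabcyl DNA beacon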
# * hit, by the source's call; x = not tested or not shown. Rule as the data show it, unless noted: active = inhibition above about 50%; inactive = the rest.
SMILES,NSD2 inh,DNMT1 block,HCV NS3 hel inh,CASP6 VEID inh,DNMT1 confirm,Beacon interf,others
O=C(CSc1nnc(COc2ccccc2Cl)o1)NC(=O)NCc1ccco1,x,72*,6,4,1,4,
COC(=O)C1=COC(OC2OC(CO)C(O)C(O)C2O)C2C(C)CC(=O)C12 (stereo not drawn),x,74*,x,35*,2,2,
Cc1ccc(Cn2c(SCc3cccnc3)nc3c2c(=O)n(C)c(=O)n3C)cc1,-1,108*,-2,x,7,5,
COc1ccc(C(=O)NC(=S)Nc2nnn(C)n2)cc1,0,86*,4,1,4,7,
O=C(CSc1nnc(Nc2ccccc2F)s1)NCc1ccco1,-6,76*,10,x,2,-2,
COCC(=O)N(C)C[C@H]1Oc2cc(-c3cncnc3)ccc2S(=O)(=O)N([C@@H](C)CO)C[C@@H]1C,x,x,x,0,x,x,
C[C@H]1CN([C@@H](C)CO)C(=O)c2cccc(NC(=O)c3nc4ccccc4s3)c2O[C@H]1CN(C)Cc1ccc(Oc2ccccc2)cc1,x,x,x,1,x,x,
COc1cc([N+](=O)[O-])ccc1-c1ccc(/C=C2\C(=O)ON=C2c2ccccc2)o1,5,80*,x,5,18,-6,
C[C@@H]1CN([C@@H](C)CO)C(=O)c2cc(NS(=O)(=O)c3ccccc3)ccc2O[C@@H](C)CCCCO[C@H]1CN(C)S(=O)(=O)c1ccc(Cl)cc1,x,x,x,2,x,x,
Cc1n[nH]c(=O)nc1N/N=C/c1ccc(O)c([N+](=O)[O-])c1,0,73*,0,-1,0,1,
CC1CCN(S(=O)(=O)c2ccc(-c3nnc(SCc4cccnc4)o3)cc2)CC1,0,55*,2,x,2,1,
COCC(=O)N(C)C[C@H]1Oc2ncc(C3=CCCCC3)cc2C(=O)N([C@@H](C)CO)C[C@@H]1C,x,x,x,2,x,x,
COc1ccc(-c2csc(NC(=O)CSc3nc(C)nc4sc(C(=O)O)c(C)c34)n2)cc1,x,81*,20,0,62*,5,Beacon interf DR=>99
COC(=O)C(C(C)=O)C1=C/C(=N\S(=O)(=O)c2ccc(C)cc2)c2ccccc2C1=O (stereo not drawn),x,-13,3,x,x,x,
COc1ccc(CNC(=O)COC(=O)c2ccc(S(=O)(=O)NCc3ccco3)cc2)cc1,3,51*,x,33,0,1,
COc1cc2cc3c(N)c(C(=O)NCc4ccco4)sc3nc2cc1OC,x,-4,9,x,x,x,
CC(=O)Nc1ccc(S(=O)(=O)NC2=C(N3CCN(Cc4ccccc4)CC3)C(=O)c3ccccc3C2=O)cc1,24,-14,4,30,x,x,
CCc1nnc(NS(=O)(=O)c2ccc(NC(=S)NC(=O)/C=C/c3ccc(C(C)C)cc3)cc2)s1,23,62*,-22,x,33*,-4,Beacon interf DR=>99
COC(=O)C1=COC(OC2OC(CO)C(O)C(O)C2O)C2C1C=CC2(O)CO (stereo not drawn),x,90*,x,48*,3,-1,
CC(C)NC(=O)N(C)C[C@@H]1Oc2cc(C#C[C@H](C)O)ccc2S(=O)(=O)N([C@H](C)CO)C[C@H]1C,x,x,x,-1,x,x,
CCCC(=O)Nc1ccc2c(c1)OC[C@@H](C)N(Cc1nccs1)C[C@@H](C)[C@H](OC)CN(C)C2=O,x,x,x,-3,x,x,
O=C(N/N=C/c1ccccc1)c1ccc(CN2C(=O)c3cccc4cccc2c34)cc1,0,53*,-13,-1,0,2,
COc1ccc(OCC(=O)OCC(=O)N2CC(=O)Nc3ccccc32)cc1,-1,1,-15,3,x,x,
Cc1cc(C)c2c(N)c3cccc(C)c3nc2n1,9,73*,7,-2,40*,-3,Beacon interf DR=>99
COc1ccc(O)c(/C=N/NC(=S)NCCc2ccccc2)c1,5,1,29,9,x,x,
SMILES,NSD2 inh,DNMT1 block,HCV NS3 hel inh,CASP6 VEID inh,DNMT1 confirm,Beacon interf,others
Cc1nn(CCCC(=O)NCc2ccc(Cl)cc2)c(C)c1[N+](=O)[O-],-1,69*,-1,x,2,1,
Cc1ccc2nc(NC(=O)/C=C/c3ccc4c(c3)OCO4)sc2c1,0,56*,-1,x,2,-4,
NC(=O)CC(NC(=O)Cc1ccc(Br)cc1)c1ccc(N2CCC(Cc3ccccc3)CC2)c([N+](=O)[O-])c1 (stereo not drawn),x,87*,x,-3,-7,-5,
Cc1ccc2oc(=O)c3cc(C(=O)NCCN4CCN(C)CC4)sc3c2c1,x,6,2,-11,x,x,
C[C@H](CO)N1C[C@H](C)[C@H](CN(C)CC2CC2)Oc2ccc(NC(=O)c3ccncc3)cc2CC1=O,x,x,x,-13,x,x,
CC(C)=CC(=O)OCc1csc(CC(=O)Nc2ccccc2C)n1,-3,1,1,0,x,x,
Cc1csc(NC(=O)CSc2nsc(SCC(=O)Nc3nc(C)cs3)c2C#N)n1,3,-6,-9,x,x,x,
Cc1noc(C)c1NC(=O)N(C)C[C@@H]1Oc2ccc(NS(=O)(=O)c3c(C)noc3C)cc2CC(=O)N([C@H](C)CO)C[C@H]1C,x,x,x,1,x,x,
CCN(CC)CCNC(=O)CCc1c(C)nc2c(c(C)nn2-c2ccc(C)c(C)c2)c1C,11,-1,-70,-24,x,x,
CC(=O)NC(Cc1c[nH]c2ccccc12)C(=O)NCc1ccco1 (stereo not drawn),-5,2,14,-2,x,x,
Cc1cnn(-c2cc(N/N=C/c3ccc(F)cc3)ncn2)c1,1,60*,-1,x,2,1,
CCOC(=O)Cn1c(-c2ccccn2)nc2ccccc21,4,2,-1,x,x,x,
CCCc1nnc(NS(=O)(=O)c2ccc(OC)cc2)s1,-1,72*,9,1,2,2,
COc1ccc(-c2csc(-n3ncc(-c4ccccn4)c3N)n2)cc1,-4,0,-2,2,x,x,
COc1ccc(N=C2NC(=O)/C(=C/c3ccco3)S2)cc1,-3,2,25,12,x,x,
C[C@H](CO)N1C[C@H](C)[C@H](CN(C)C(=O)c2ccccn2)Oc2ncc(C3=CCCC3)cc2C1=O,x,x,x,0,x,x,
COc1ccc(NC(=O)Nc2ccc3c(c2)C(=O)N([C@H](C)CO)C[C@H](C)[C@H](CN(C)C)OCCCC[C@H](C)O3)cc1,x,x,x,0,x,x,
CC1=C(C(=O)Nc2ccc(C)cc2C)C(c2ccc(Cl)cc2)n2nc(C(=O)OC(C)C)nc2N1 (stereo not drawn),-2,57*,-1,x,2,0,
CCn1c(SCC(=O)Nc2cc(F)ccc2C)nnc1-c1ccccc1O,-3,56*,21,x,1,1,
Cc1nc(SCCC(C)C)c([N+](=O)[O-])[nH]1,1,94*,5,x,7,6,
O=C(Nc1ccccc1)N1CCCCN2[C@H](CO)[C@H](c3ccc(Br)cc3)[C@@H]2C1,x,x,x,1,x,x,
N#Cc1c(N)nc2c(c1N)CC(CCl)O2 (stereo not drawn),1,93*,-5,x,4,5,
COc1ccc(CN2CCN(c3ncnc4scc(-c5ccc(F)cc5)c34)CC2)cc1,1,1,-35,-1,x,x,
COc1ccc2c3c([nH]c2c1)[C@H](CO)N(C(=O)CC1CC1)CC31CCN(Cc2cccnc2)CC1,x,x,x,0,x,x,
Oc1cccc2cnccc12,-1,-4,9,1,x,x,
O=C(C[C@@H]1CC[C@H](NC(=O)NC2CCCCC2)[C@H](CO)O1)NCc1ccc(Cl)cc1,x,x,x,1,x,x,
